Assay results reported in ChEMBL document CHEMBL4346689, “Novel benzenesulfonamide and 1,2-benzisothiazol-3(2H)-one-1,1-dioxide derivatives as potential selective COX-2 inhibitors” (Eur J Med Chem, 2019).

Legend:
[1] = target: T1, Prostaglandin G/H synthase 1 (Ovis aries, UniProt P05979); assay: Inhibition of ovine COX1 assessed as reduction in oxidized TMPD using arachidonic acid as substrate preincubated for 5 mins followed by substrate addition and measured after 2 mins by colorimetric assay
T1 sequence (P05979 whole entry): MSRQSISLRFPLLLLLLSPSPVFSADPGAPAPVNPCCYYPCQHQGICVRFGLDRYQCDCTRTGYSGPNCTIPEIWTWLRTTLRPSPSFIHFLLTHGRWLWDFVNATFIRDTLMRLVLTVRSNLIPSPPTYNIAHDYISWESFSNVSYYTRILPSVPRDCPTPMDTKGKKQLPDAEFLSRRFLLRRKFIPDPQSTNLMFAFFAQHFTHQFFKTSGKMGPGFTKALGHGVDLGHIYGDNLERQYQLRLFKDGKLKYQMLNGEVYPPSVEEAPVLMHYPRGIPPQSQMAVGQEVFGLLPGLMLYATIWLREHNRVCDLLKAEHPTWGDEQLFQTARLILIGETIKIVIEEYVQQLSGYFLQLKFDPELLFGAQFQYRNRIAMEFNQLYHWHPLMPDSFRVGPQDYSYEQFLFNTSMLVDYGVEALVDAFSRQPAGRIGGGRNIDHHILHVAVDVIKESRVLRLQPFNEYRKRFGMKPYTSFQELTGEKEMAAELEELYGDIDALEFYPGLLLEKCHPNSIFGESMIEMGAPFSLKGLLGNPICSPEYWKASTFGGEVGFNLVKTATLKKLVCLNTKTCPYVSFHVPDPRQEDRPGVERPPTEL

[2] = tested on: Rattus norvegicus; assay: Antiinflammatory activity against carrageenan-induced paw oedema in albino rat assessed as hind paw thickness at 18 mg/kg, ip pretreated for 1 hr followed by carrageenan challenge and measured after 3 hrs by caliper method (reference value: 0.94 +/- 0.02 millimeter); assay type: functional
Outline: (§1)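 Male albino rats, 150–200 g, six per group, housed at 27 °C on a 12/12 light-dark cycle. Given 18 mg/kg i.p.; control group left untreated. Right hind paw injected 1 h later with 0.1 mL 10% carrageenin. Paw thickness measured by skin caliper at 1, 2, 3 and 4 h after injection. Reported as mean ± S.D., n = 6; significance p < 0.05.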

[3] = Ulcerogenicity in albino rat assessed as average severity score at 18 mg/kg, po administrated once daily for 3 successive days and measured after 6 hrs from last dose (reference value: 0); assay type: toxicity, organism-based; conditions: in vivo
[4] = tested on: Rattus norvegicus; assay: Antiinflammatory activity in albino rat assessed as inhibition of carrageenan-induced paw edema at 18 mg/kg, ip pretreated for 1 hr followed by carrageenan challenge and measured after 4 hrs by caliper method relative to control; assay type: functional
Outline: (§2)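 Carrageenin paw edema in male albino rats (150–200 g, n = 6 per group), 18 mg/kg i.p. 1 h before 0.1 mL 10% carrageenin into the right hind paw. Caliper thickness at 1–4 h. Percent edema inhibition derived from thickness change relative to the untreated control group.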

[5] = tested on: Rattus norvegicus; assay: Antiinflammatory activity in albino rat assessed as inhibition of carrageenan-induced paw edema at 18 mg/kg, ip pretreated for 1 hr followed by carrageenan challenge and measured after 1 hr by caliper method relative to control; assay type: functional; outline: as §2
[6] = tested on: Rattus norvegicus; assay: Antiinflammatory activity against carrageenan-induced paw oedema in albino rat assessed as hind paw thickness at 18 mg/kg, ip pretreated for 1 hr followed by carrageenan challenge and measured after 2 hrs by caliper method (reference value: 0.84 +/- 0.02 millimeter); assay type: functional; outline: as §1
[7] = tested on: Rattus norvegicus; assay: Antiinflammatory activity against carrageenan-induced paw oedema in albino rat assessed as hind paw thickness at 18 mg/kg, ip pretreated for 1 hr followed by carrageenan challenge and measured immediately by caliper method (reference value: 0.24 +/- 0.24 millimeter); assay type: functional
[8] = Ulcerogenicity in albino rat assessed as ulcer index at 18 mg/kg, po administrated once daily for 3 successive days and measured after 6 hrs from last dose (reference value: 0); assay type: toxicity, organism-based; conditions: in vivo
[9] = tested on: Rattus norvegicus; assay: Antiinflammatory activity against carrageenan-induced paw oedema in albino rat assessed as hind paw thickness at 18 mg/kg, ip pretreated for 1 hr followed by carrageenan challenge and measured after 1 hr by caliper method (reference value: 0.73 +/- 0.03 millimeter); assay type: functional; outline: as §1
[10] = tested on: Rattus norvegicus; assay: Antiinflammatory activity against carrageenan-induced paw oedema in albino rat assessed as hind paw thickness at 18 mg/kg, ip pretreated for 1 hr followed by carrageenan challenge and measured after 4 hrs by caliper method (reference value: 1.24 +/- 0.02 millimeter); assay type: functional; outline: as §1
[11] = tested on: Rattus norvegicus; assay: Antiinflammatory activity in albino rat assessed as inhibition of carrageenan-induced paw edema at 18 mg/kg, ip pretreated for 1 hr followed by carrageenan challenge and measured after 2 hrs by caliper method relative to control; assay type: functional; outline: as §2
[12] = Ulcerogenicity in albino rat assessed as incidence of gastric ulceration at 18 mg/kg, po administrated once daily for 3 successive days and measured after 6 hrs from last dose relative to control; assay type: toxicity, organism-based; conditions: in vivo
[13] = tested on: Rattus norvegicus; assay: Antiinflammatory activity in albino rat assessed as inhibition of carrageenan-induced paw edema at 18 mg/kg, ip pretreated for 1 hr followed by carrageenan challenge and measured after 3 hrs by caliper method relative to control; assay type: functional; outline: as §2

SMILES	IC50 [1] [µM]	Activity [2] [mm]	Activity [3]	inhibition in vivo at 18 mg/kg [4] [%]	inhibition in vivo at 18 mg/kg [5] [%]	Activity [6] [mm]	Activity [7] [mm]	UI [8]	Activity [9] [mm]	Activity [10] [mm]	inhibition in vivo at 18 mg/kg [11] [%]	Activity [12] [%]	inhibition in vivo at 18 mg/kg [13] [%]
O=S(=O)(NCc1ccccc1)c1ccccc1-c1nnc(S)n1/N=C/c1ccc(Br)cc1	4.21	–	–	–	–	–	–	–	–	–	–	–	–
O=S(=O)(NCc1ccccc1)c1ccccc1-c1nnc(SCc2ccccc2)o1	3.68	–	–	–	–	–	–	–	–	–	–	–	–
COc1ccc(/C=N/n2c(S)nnc2-c2ccccc2S(=O)(=O)NCc2ccccc2)cc1	3.25	–	–	–	–	–	–	–	–	–	–	–	–
O=C(N/N=C/c1ccc(Cl)cc1)C(C(=O)N/N=C/c1ccc(Cl)cc1)N1C(=O)c2ccccc2S1(=O)=O	7.65	–	–	–	–	–	–	–	–	–	–	–	–
O=C(N/N=C/c1ccccc1)C(C(=O)N/N=C/c1ccccc1)N1C(=O)c2ccccc2S1(=O)=O	1.98	–	–	–	–	–	–	–	–	–	–	–	–
O=C(N/N=C/c1ccc(F)cc1)C(C(=O)N/N=C/c1ccc(F)cc1)N1C(=O)c2ccccc2S1(=O)=O	2.78	0.43	1.2	54.3	50.7	0.4	0.24	120	0.36	0.55	52.4	100	54.2
Nn1c(S)nnc1-c1ccccc1S(=O)(=O)NCc1ccccc1	2.98	0.56	3.6	49.2	39.7	0.48	0.24	360	0.44	0.63	42.9	100	45.4
O=S(=O)(NCc1ccccc1)c1ccccc1-c1nnc(S)o1	4.52	–	–	–	–	–	–	–	–	–	–	–	–
O=S(=O)(NCc1ccccc1)c1ccccc1-c1nnc(S)n1/N=C/c1ccccc1	6.45	–	–	–	–	–	–	–	–	–	–	–	–
Cc1cc(-c2ccccc2)n(C(=O)c2ccccc2S(=O)(=O)NC(C)C)n1	9.24	0.38	0.2	65.3	56.2	0.36	0.24	4	0.32	0.43	57.1	20	59.6
O=S(=O)(NCc1ccccc1)c1ccccc1-c1nnc(S)n1/N=C/c1ccc(Cl)cc1	5.71	–	–	–	–	–	–	–	–	–	–	–	–
CC(C)NS(=O)(=O)c1ccccc1C(=O)N1N=C(c2ccccc2)CC1=O	12.2	0.52	0.2	56.5	42.5	0.5	0.24	4	0.42	0.54	43.5	20	44.7
CCSc1nnc(-c2ccccc2S(=O)(=O)NCc2ccccc2)o1	8.21	–	–	–	–	–	–	–	–	–	–	–	–
Cc1cc(-c2ccccc2)n(C(=O)C(C(=O)n2nc(C)cc2-c2ccccc2)N2C(=O)c3ccccc3S2(=O)=O)n1	11.8	0.41	0.2	61.3	50.7	0.41	0.24	4	0.36	0.48	51.2	20	56.4
Cc1ccc(-c2cc(C(F)(F)F)nn2-c2ccc(S(N)(=O)=O)cc2)cc1 [CELECOXIB]	–	0.44	0	62.9	43.8	0.44	0.24	3	0.41	0.46	47.6	0	53.2
COc1ccc2c(c1)c(CC(=O)O)c(C)n2C(=O)c1ccc(Cl)cc1 [INDOMETHACIN]	–	–	4.8	–	–	–	–	480	–	–	–	100	–
